Data published in ChEMBL document CHEMBL3421535, “Antioxidative compounds from Garcinia buchananii stem bark” (J Nat Prod, 2015).
pEC50: −log10 of the molar value. “And” between values parts separate entries of the source, which are not always exact repeats. Identical values can stand only once.

How the values were obtained:
Type in all cases: physicochemical
[1] = Antioxidant activity assessed as trolox equivalent of […] radical scavenging activity preincubated for 30 mins followed by […] addition measured after 90 mins by lipophilic-ORAC fluorescence assay; conditions: 1.5 h
Method in brief: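 Lipophilic ORAC adapted from the Madrona procedure. Trolox standards (200, 100, 50, 25, 12.5 μM) and sample dilutions were made in 7% (w/v) randomly methylated β-cyclodextrin in acetone/H2O (1:1), which also served as blank. Fluorescein and AAPH were prepared in 10 mM phosphate buffer, pH 7.4. AAPH was added after incubation. Read-out otherwise as H-ORAC; quadruplicate, mean ± SD.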

[2] = Antioxidant activity assessed as trolox equivalent of APPH radical scavenging activity preincubated for 30 mins followed by APPH addition measured after 90 mins by hydrophilic-ORAC fluorescence assay; conditions: 1.5 h
Method in brief: (§1)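 Hydrophilic TEAC (ABTS) or hydrophilic ORAC run by the previously reported method. Each sample was measured in quadruplicate; values are mean ± SD.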

[3] = Antioxidant activity assessed as trolox equivalent of ABTS radical scavenging activity after 10 mins by hydrophilic-TEAC fluorescence assay; method in brief: as §1
[4] = Antioxidant activity assessed as trolox equivalent of ABTS radical scavenging activity after 10 mins by lipophilic-TEAC […] assay
Method in brief: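 Lipophilic ABTS TEAC, a modification of the H-TEAC method. Trolox standards (1000, 500, 250, 125, 62.5 μM) and sample dilutions were prepared in 50% DMSO/H2O. Pure DMSO was added to give 10% final DMSO. Processing and measurement followed H-TEAC; quadruplicate, mean ± SD.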

[5] = Antioxidant activity assessed as H2O2 scavenging activity after 15 mins
Method in brief: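 H2O2 scavenging run by the previously reported method. Each sample was measured in triplicate; values are mean ± SD.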

[6] = Antioxidant activity assessed as trolox equivalent of ABTS radical scavenging activity measured for 1 to 6 mins by lipophilic-TEAC […] assay
Method in brief: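 Lipophilic TEAC adapted from the hydrophilic ABTS method: Trolox standards (1000, 500, 250, 125, 62.5 μM) and sample dilutions made in 50% DMSO. Pure DMSO added to wells, giving 10% DMSO final. Otherwise processed, measured and handled as in H-TEAC. Quadruplicate analyses, mean ± SD.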

[7] = Antioxidant activity assessed as trolox equivalent of […] radical scavenging activity preincubated for 30 mins followed by […] addition measured every 1.14 mins for 120 mins by lipophilic-ORAC fluorescence assay; conditions: 2 h
Method in brief: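 Lipophilic ORAC (modified Madrona procedure): Trolox standards (200–12.5 μM) and samples diluted in 7% RMCD in acetone/water 1:1. Fluorescein and AAPH prepared in 10 mM phosphate buffer pH 7.4. Fluorescein mixed with standard, sample or RMCD blank, incubated as in H-ORAC, then AAPH added. Read-out and data handling as in H-ORAC. Quadruplicate, mean ± SD.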

Compound	Activity [1]	Activity [2] [mmolequiv/mmol]	Activity [3] [mmolequiv/mmol]	Activity [4] [mmolequiv/mmol]	pEC50 [5]	Activity [6] [mMequiv]	Activity [7] [umolequiv/umol]
COc1cc(C(=O)c2c(O)cc3c(c2OC)C=CC(C)(C)O3)ccc1O	4.87 mmolequiv/mmol	2.44	0.4	1.04	≥ 4.27		
COc1c(O)ccc2c1Oc1cc(O)c(CC=C(C)C)c(O)c1C(=O)O2	4.34 mmolequiv/mmol	2.5	0.89	1.68	≥ 4.34		
O=c1c2cc(O)ccc2oc2cccc(O)c12	2.95 mmolequiv/mmol	2.43	0.4	1.33	4.10		
O=C1CC(c2ccc(O)cc2)Oc2cc(O)cc(O)c21 (racemic)	7.35 mmolequiv/mmol	6.2	1.98	2.94	5.07	1.14	
Cc1cc(C(C)(C)C)c(O)c(C(C)(C)C)c1 [BUTYLATED HYDROXYTOLUENE]	0.2 mmolequiv/mmol and 0.12 umolequiv/umol			0.76		0.27	
CC(C)=CC[C@H]1C[C@@]23C[C@@H](CC=C(C)C)C(C)(C)[C@@](CC=C(C)C)(C(=O)C(C(=O)c4ccc(O)c(O)c4)=C2OC1(C)C)C3=O [CAMBOGIN]	3.68 mmolequiv/mmol	0.6	0.48	1.67	4.08		
CC1(C)C=Cc2c(cc3oc4c(O)c(O)ccc4c(=O)c3c2O)O1 [JACAREUBIN]	2.74 mmolequiv/mmol	1.16	0.84	2.06	4.58		
O=c1c(O)c(-c2ccc(O)c(O)c2)oc2cc(O)cc(O)c12 [QUERCETIN]	11.94 mmolequiv/mmol	9.36	4.85	4.84	5.21	3.1	10.4

Continued by rising pEC50 [5], values first:

Activity [1]	Activity [2] [mmolequiv/mmol]	Activity [3] [mmolequiv/mmol]	Activity [4] [mmolequiv/mmol]	pEC50 [5]	Compound	Activity [6] [mMequiv]	Activity [7] [umolequiv/umol]
0.73 mmolequiv/mmol	0.62	1.16	1.09	4.62	O=C1O[C@H]([C@@H](O)CO)C(O)=C1O [ASCORBIC ACID]	1.05	
3.81 mmolequiv/mmol	1.06	0.89	2.96	4.71	CC(C)=CCc1c(O)cc2oc3c(O)c(O)ccc3c(=O)c2c1O		
6.96 mmolequiv/mmol	4.38	1.48	2.92	4.76	O=C1c2c(O)cc(O)c(-c3coc4cc(O)cc(O)c4c3=O)c2O[C@H](c2ccc(O)c(O)c2)[C@H]1O		
3.44 mmolequiv/mmol	1.28	0.81	1.92	4.80	C=C(C)[C@@H](CC=C(C)C)C[C@@]12C[C@@H](CC=C(C)C)C(C)(C)[C@@](CC=C(C)C)(C(=O)C(C(=O)c3ccc(O)c(O)c3)=C1O)C2=O [GARCINOL]		
9.3 mmolequiv/mmol	6.61	2.48	2.84	4.95	O=C1c2c(O)cc(O)cc2O[C@H](c2ccc(O)c(O)c2)C1O (single isomer, unassigned) [(+)-TAXIFOLIN]		
14.56 mmolequiv/mmol	7.54	3.5	4.95	5.07	O=C1c2c(cc(O)c([C@@H]3C(=O)c4c(O)cc(O)cc4O[C@H]3c3ccc(O)c(O)c3)c2O)O[C@H](c2ccc(O)c(O)c2)[C@H]1O		
15.69 mmolequiv/mmol	9.98	3.71	5.01	5.39	Oc1cc(O)c2c(c1)O[C@H](c1ccc(O)c(O)c1)[C@H](O)C2 [(-)-EPICATECHIN]		
15 mmolequiv/mmol	13.73	5.58	5.29	5.55	O=C1c2c(O)cc(O)c([C@@H]3C(=O)c4c(O)cc(O)cc4O[C@H]3c3ccc(O)c(O)c3)c2O[C@H](c2ccc(O)c(O)c2)[C@H]1O		
